Test results as given in ChEMBL document CHEMBL4602716, “Development of Selective Histone Deacetylase 6 (HDAC6) Degraders Recruiting Von Hippel-Lindau (VHL) E3 Ubiquitin Ligase” (ACS Med Chem Lett, 2020).
Calls of active or inactive are those of the source. The rule behind the calls is not given here.

Columns and labels:
Assay type in all cases: cell-based
[1] = biological target: von Hippel-Lindau disease tumor suppressor/Histone deacetylase 5 (Homo sapiens) (UniProt Q9UQL6+P40337); assay: Protac activity at VHL/HDAC5 in human MM1S cells assessed as HDAC5 degradation at 100 nM after 4 hrs by Western blot analysis
[2] = biological target: T1, von Hippel-Lindau disease tumor suppressor/Protein deacetylase HDAC6 (Mus musculus, UniProt Q9Z2V5+P40338); assay: Protac activity at VHL/HDAC6 in mouse 4935 cells assessed as HDAC6 degradation after 6 hrs by Western blot analysis
How it was run: (§1)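 Mouse 4935 cells were treated with degraders for 6 h, then analysed by Western blot for HDAC6 and acetylated tubulin.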

[3] = biological target: T2, von Hippel-Lindau disease tumor suppressor/Protein deacetylase HDAC6 (Homo sapiens, UniProt Q9UBN7+P40337); assay: Protac activity at VHL/HDAC6 in human MM1S cells assessed as increase in tubulin acetylation at 100 nM measured after 6 hrs by Western blot analysis
How it was run: (§2)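 MM1S cells were treated with degraders at 100 nM for 6 h. Lysates were analysed by Western blot for HDAC6 and acetylated tubulin.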
Target sequence in this assay (P40337 whole entry, looked up): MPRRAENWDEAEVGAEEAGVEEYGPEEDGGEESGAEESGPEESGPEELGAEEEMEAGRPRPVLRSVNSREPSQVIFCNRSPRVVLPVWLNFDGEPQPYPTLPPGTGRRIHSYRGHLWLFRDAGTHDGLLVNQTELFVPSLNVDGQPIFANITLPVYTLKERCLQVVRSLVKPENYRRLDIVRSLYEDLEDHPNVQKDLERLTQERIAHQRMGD
Target sequence in this assay (Q9UBN7 whole entry, looked up): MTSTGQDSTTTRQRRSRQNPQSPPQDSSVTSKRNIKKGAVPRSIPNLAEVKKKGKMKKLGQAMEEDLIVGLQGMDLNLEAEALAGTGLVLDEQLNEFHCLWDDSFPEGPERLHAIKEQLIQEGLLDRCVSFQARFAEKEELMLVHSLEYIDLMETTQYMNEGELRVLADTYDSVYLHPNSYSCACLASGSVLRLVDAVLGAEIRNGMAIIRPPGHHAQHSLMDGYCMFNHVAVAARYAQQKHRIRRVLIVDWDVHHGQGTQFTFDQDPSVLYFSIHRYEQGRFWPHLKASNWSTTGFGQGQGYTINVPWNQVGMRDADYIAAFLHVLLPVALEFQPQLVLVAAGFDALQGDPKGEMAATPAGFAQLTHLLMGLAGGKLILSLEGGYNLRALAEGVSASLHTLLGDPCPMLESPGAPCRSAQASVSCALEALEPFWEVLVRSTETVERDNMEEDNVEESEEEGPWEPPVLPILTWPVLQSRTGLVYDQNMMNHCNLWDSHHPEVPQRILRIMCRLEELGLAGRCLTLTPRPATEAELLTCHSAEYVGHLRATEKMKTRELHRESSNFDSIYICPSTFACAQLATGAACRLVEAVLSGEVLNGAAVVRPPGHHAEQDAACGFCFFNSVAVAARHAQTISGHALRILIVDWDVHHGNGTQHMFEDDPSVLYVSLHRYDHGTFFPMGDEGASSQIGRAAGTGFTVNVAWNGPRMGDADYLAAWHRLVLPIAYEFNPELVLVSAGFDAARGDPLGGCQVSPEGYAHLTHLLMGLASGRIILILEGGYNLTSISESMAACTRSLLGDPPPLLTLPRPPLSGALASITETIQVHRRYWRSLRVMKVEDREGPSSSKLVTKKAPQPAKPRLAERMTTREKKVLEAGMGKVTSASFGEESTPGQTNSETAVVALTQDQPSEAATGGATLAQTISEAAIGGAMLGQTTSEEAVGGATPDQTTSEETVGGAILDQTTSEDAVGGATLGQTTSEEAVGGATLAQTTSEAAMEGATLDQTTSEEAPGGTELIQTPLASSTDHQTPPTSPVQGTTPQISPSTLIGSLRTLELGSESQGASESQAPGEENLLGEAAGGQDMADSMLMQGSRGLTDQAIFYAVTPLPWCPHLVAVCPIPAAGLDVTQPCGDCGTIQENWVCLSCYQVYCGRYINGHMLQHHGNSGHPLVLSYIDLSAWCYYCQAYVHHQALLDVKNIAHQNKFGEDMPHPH

[4] = biological target: von Hippel-Lindau disease tumor suppressor/Histone deacetylase 4 (Homo sapiens) (UniProt P56524+P40337); assay: Protac activity at VHL/HDAC4 in human MM1S cells assessed as HDAC4 degradation at 100 nM after 4 hrs by Western blot analysis
[5] = biological target: T2, von Hippel-Lindau disease tumor suppressor/Protein deacetylase HDAC6; assay: Protac activity at VHL/HDAC6 in human MM1S cells assessed as tubulin acetylation at 100 nM to 1 microM after 6 hrs by Western blot analysis
Target sequence in this assay (P40337 whole entry, looked up): as the sequence (P40337 whole entry, looked up) above
Target sequence in this assay (Q9UBN7 whole entry, looked up): as the sequence (Q9UBN7 whole entry, looked up) above

[6] = biological target: T2, von Hippel-Lindau disease tumor suppressor/Protein deacetylase HDAC6; assay: Protac activity at VHL/HDAC6 in human MM1S cells assessed as HDAC6 degradation at 100 nM pretreated for 1 hr in presence of proteasome inhibitor MG132 by Western blot analysis
How it was run: (§3)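 MM1S cells were pretreated for 1 h with a pathway inhibitor or competing ligand, then given degrader at 100 nM. HDAC6 was read by Western blot. Pretreatment levels: MG132 1 μM, bortezomib 1 μM, MLN4924 5 μM, Next-A 5 μM; VHL-1 was titrated.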
Target sequence in this assay (P40337 whole entry, looked up): as the sequence (P40337 whole entry, looked up) above
Target sequence in this assay (Q9UBN7 whole entry, looked up): as the sequence (Q9UBN7 whole entry, looked up) above

[7] = biological target: T2, von Hippel-Lindau disease tumor suppressor/Protein deacetylase HDAC6; assay: Protac activity at VHL/HDAC6 in human MM1S cells assessed as compound-HDAC6 complex formation at 3 uM after 6 hrs
Target sequence in this assay (P40337 whole entry, looked up): as the sequence (P40337 whole entry, looked up) above
Target sequence in this assay (Q9UBN7 whole entry, looked up): as the sequence (Q9UBN7 whole entry, looked up) above

[8] = biological target: T2, von Hippel-Lindau disease tumor suppressor/Protein deacetylase HDAC6; assay: Protac activity at VHL/HDAC6 in human MM1S cells assessed as induction of tubulin acetylation after 4 hrs by Western blot analysis
How it was run: (§4)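 Dose-response in MM1S cells treated with degrader from 1 nM to 30 μM for 4 h. Lysates were immunoblotted for HDAC6 and acetylated tubulin.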
Target sequence in this assay (P40337 whole entry, looked up): as the sequence (P40337 whole entry, looked up) above
Target sequence in this assay (Q9UBN7 whole entry, looked up): as the sequence (Q9UBN7 whole entry, looked up) above

[9] = biological target: T2, von Hippel-Lindau disease tumor suppressor/Protein deacetylase HDAC6; assay: Protac activity at VHL/HDAC6 in human MM1S cells assessed as compound-VHL complex formation at 3 uM after 6 hrs
Target sequence in this assay (P40337 whole entry, looked up): as the sequence (P40337 whole entry, looked up) above
Target sequence in this assay (Q9UBN7 whole entry, looked up): as the sequence (Q9UBN7 whole entry, looked up) above

[10] = biological target: T2, von Hippel-Lindau disease tumor suppressor/Protein deacetylase HDAC6; assay: Protac activity at VHL/HDAC6 in human HEK293T cells assessed as induction of HDAC degradation by Western blot analysis; conditions: HEK-293T
[11] = biological target: T2, von Hippel-Lindau disease tumor suppressor/Protein deacetylase HDAC6; assay: Protac activity at VHL/HDAC6 in human A549 cells assessed as induction of HDAC degradation by Western blot analysis
[12] = biological target: T2, von Hippel-Lindau disease tumor suppressor/Protein deacetylase HDAC6; assay: Protac activity at VHL/HDAC6 in human MM1S cells assessed as increase in tubulin acetylation at 300 nM after 4 hrs by Western blot analysis; how it was run: as §4
[13] = biological target: T2, von Hippel-Lindau disease tumor suppressor/Protein deacetylase HDAC6; assay: Protac activity at VHL/HDAC6 in human U87MG cells assessed as induction of HDAC degradation by Western blot analysis; conditions: U-87MG ATCC
[14] = biological target: T3, von Hippel-Lindau disease tumor suppressor/Protein deacetylase HDAC6 (Mus musculus) (UniProt Q9Z2V5+P40338); assay: Protac activity at VHL/HDAC6 in mouse 4935 cells assessed as HDAC6 degradation after 6 hrs by ELISA relative to control
[15] = biological target: T2, von Hippel-Lindau disease tumor suppressor/Protein deacetylase HDAC6; assay: Protac activity at VHL/HDAC6 in human MM1S cells assessed as reduction in protein level at 100 nM after 4 hrs by Western blot analysis
[16] = biological target: von Hippel-Lindau disease tumor suppressor/Histone deacetylase 2 (Homo sapiens) (UniProt Q92769+P40337); assay: Protac activity at VHL/HDAC2 in human MM1S cells assessed as HDAC2 degradation at 100 nM after 4 hrs by Western blot analysis
[17] = biological target: von Hippel-Lindau disease tumor suppressor/Histone deacetylase 1 (Homo sapiens) (UniProt Q13547+P40337); assay: Protac activity at VHL/HDAC1 in human MM1S cells assessed as HDAC1 degradation at 100 nM after 4 hrs by Western blot analysis
[18] = biological target: T2, von Hippel-Lindau disease tumor suppressor/Protein deacetylase HDAC6; assay: Protac activity at VHL/HDAC6 in human MM1S cells assessed as induction of tubulin acetylation at 1 uM after 4 hrs by Western blot analysis; how it was run: as §4
[19] = biological target: T2, von Hippel-Lindau disease tumor suppressor/Protein deacetylase HDAC6; assay: Protac activity at VHL/HDAC6 in human MM1S cells assessed as HDAC6 degradation at 100 nM measured after 6 hrs by ELISA
How it was run: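 Linker-length screen. MM1S cells were treated with degraders at 100 nM for 6 h, and HDAC6 protein level was quantified by in-cell ELISA.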

[20] = biological target: T3, von Hippel-Lindau disease tumor suppressor/Protein deacetylase HDAC6 (Mus musculus); assay: Protac activity at VHL/HDAC6 in mouse 4935 cells assessed as tubulin acetylation at 10 nM to 10 uM after 6 hrs by Western blot analysis; how it was run: as §1
[21] = biological target: von Hippel-Lindau disease tumor suppressor/Histone deacetylase 3 (Homo sapiens) (UniProt O15379+P40337); assay: Protac activity at VHL/HDAC3 in human MM1S cells assessed as HDAC3 degradation at 100 nM after 4 hrs by Western blot analysis
[22] = biological target: T2, von Hippel-Lindau disease tumor suppressor/Protein deacetylase HDAC6; assay: Protac activity at VHL/HDAC6 in human MM1S cells assessed as HDAC6 degradation at 100 nM measured after 6 hrs by Western blot analysis; how it was run: as §2
[23] = biological target: T2, von Hippel-Lindau disease tumor suppressor/Protein deacetylase HDAC6; assay: Protac activity at VHL/HDAC6 in human MCF7 cells assessed as induction of HDAC degradation by Western blot analysis
[24] = biological target: T1, von Hippel-Lindau disease tumor suppressor/Protein deacetylase HDAC6; assay: Protac activity at VHL/HDAC6 in mouse 4935 cells assessed as HDAC6 degradation after 6 hrs by ELISA
[25] = biological target: T2, von Hippel-Lindau disease tumor suppressor/Protein deacetylase HDAC6; assay: Protac activity at VHL/HDAC6 in human MM1S cells measured after 6 hrs by ELISA
How it was run: (§5)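 MM1S multiple myeloma cells exposed to degraders for 6 h. HDAC6 protein level was read by in-cell ELISA; dose-response ran from 1 nM to 3 μM. DC50 and Dmax were derived from the dose-response curve.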

[26] = biological target: T2, von Hippel-Lindau disease tumor suppressor/Protein deacetylase HDAC6; assay: Protac activity at VHL/HDAC6 in human MM1S cells assessed as reduction in protein level at 100 nM after 30 mins by Western blot analysis
[27] = biological target: T2, von Hippel-Lindau disease tumor suppressor/Protein deacetylase HDAC6; assay: Protac activity at VHL/HDAC6 in human MM1S cells assessed as HDAC6 degradation at 100 nM pretreated for 1 hr in presence of HDAC6 inhibitor Next-A by Western blot analysis; how it was run: as §3
[28] = biological target: T2, von Hippel-Lindau disease tumor suppressor/Protein deacetylase HDAC6; assay: Protac activity at VHL/HDAC6 in human MM1S cells assessed as HDAC6 degradation at 10 nM measured after 4 hrs by Western blot analysis; how it was run: as §4
[29] = biological target: von Hippel-Lindau disease tumor suppressor/Histone deacetylase 7 (Homo sapiens) (UniProt Q8WUI4+P40337); assay: Protac activity at VHL/HDAC7 in human MM1S cells assessed as HDAC7 degradation at 100 nM after 4 hrs by Western blot analysis
[30] = biological target: T2, von Hippel-Lindau disease tumor suppressor/Protein deacetylase HDAC6; assay: Protac activity at VHL/HDAC6 in human MM1S cells assessed as HDAC6 degradation at 100 nM pretreated for 1 hr in presence of proteasome inhibitor Bortezomib by Western blot analysis; how it was run: as §3
[31] = biological target: von Hippel-Lindau disease tumor suppressor/DNA-binding protein Ikaros (Homo sapiens) (UniProt P40337+Q13422); assay: Protac activity at VHL/IKZF1 in human MM1S cells assessed as IKZF1 degradation at 100 nM after 4 hrs by Western blot analysis
[32] = biological target: T2, von Hippel-Lindau disease tumor suppressor/Protein deacetylase HDAC6; assay: Protac activity at VHL/HDAC6 in human MM1S cells measured after 6 hrs by ELISA relative to control; how it was run: as §5
[33] = biological target: T2, von Hippel-Lindau disease tumor suppressor/Protein deacetylase HDAC6; assay: Protac activity at VHL/HDAC6 in human MM1S cells assessed as HDAC6 degradation at 100 nM measured after 4 hrs by Western blot analysis; how it was run: as §4
[34] = biological target: von Hippel-Lindau disease tumor suppressor/Zinc finger protein Aiolos (Homo sapiens) (UniProt P40337+Q9UKT9); assay: Protac activity at VHL/IKZF3 in human MM1S cells assessed as IKZF3 degradation at 100 nM after 4 hrs by Western blot analysis
[35] = biological target: T3, von Hippel-Lindau disease tumor suppressor/Protein deacetylase HDAC6 (Mus musculus); assay: Protac activity at VHL/HDAC6 in mouse 4935 cells assessed as HDAC6 degradation at 10 nM to 10 uM after 6 hrs by Western blot analysis; how it was run: as §1
[36] = biological target: T2, von Hippel-Lindau disease tumor suppressor/Protein deacetylase HDAC6; assay: Protac activity at VHL/HDAC6 in human MM1S cells assessed as HDAC6 degradation at 100 nM pretreated for 1 hr in presence of 5 uM VHL-1 by Western blot analysis; how it was run: as §3

T3 sequence (P40338 whole entry, looked up): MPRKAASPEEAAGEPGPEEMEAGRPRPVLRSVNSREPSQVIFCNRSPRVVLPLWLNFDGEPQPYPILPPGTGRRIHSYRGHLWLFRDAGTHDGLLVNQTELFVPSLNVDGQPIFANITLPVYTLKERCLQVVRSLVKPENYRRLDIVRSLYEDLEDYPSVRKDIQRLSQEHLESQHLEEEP
T3 sequence (Q9Z2V5 whole entry, looked up): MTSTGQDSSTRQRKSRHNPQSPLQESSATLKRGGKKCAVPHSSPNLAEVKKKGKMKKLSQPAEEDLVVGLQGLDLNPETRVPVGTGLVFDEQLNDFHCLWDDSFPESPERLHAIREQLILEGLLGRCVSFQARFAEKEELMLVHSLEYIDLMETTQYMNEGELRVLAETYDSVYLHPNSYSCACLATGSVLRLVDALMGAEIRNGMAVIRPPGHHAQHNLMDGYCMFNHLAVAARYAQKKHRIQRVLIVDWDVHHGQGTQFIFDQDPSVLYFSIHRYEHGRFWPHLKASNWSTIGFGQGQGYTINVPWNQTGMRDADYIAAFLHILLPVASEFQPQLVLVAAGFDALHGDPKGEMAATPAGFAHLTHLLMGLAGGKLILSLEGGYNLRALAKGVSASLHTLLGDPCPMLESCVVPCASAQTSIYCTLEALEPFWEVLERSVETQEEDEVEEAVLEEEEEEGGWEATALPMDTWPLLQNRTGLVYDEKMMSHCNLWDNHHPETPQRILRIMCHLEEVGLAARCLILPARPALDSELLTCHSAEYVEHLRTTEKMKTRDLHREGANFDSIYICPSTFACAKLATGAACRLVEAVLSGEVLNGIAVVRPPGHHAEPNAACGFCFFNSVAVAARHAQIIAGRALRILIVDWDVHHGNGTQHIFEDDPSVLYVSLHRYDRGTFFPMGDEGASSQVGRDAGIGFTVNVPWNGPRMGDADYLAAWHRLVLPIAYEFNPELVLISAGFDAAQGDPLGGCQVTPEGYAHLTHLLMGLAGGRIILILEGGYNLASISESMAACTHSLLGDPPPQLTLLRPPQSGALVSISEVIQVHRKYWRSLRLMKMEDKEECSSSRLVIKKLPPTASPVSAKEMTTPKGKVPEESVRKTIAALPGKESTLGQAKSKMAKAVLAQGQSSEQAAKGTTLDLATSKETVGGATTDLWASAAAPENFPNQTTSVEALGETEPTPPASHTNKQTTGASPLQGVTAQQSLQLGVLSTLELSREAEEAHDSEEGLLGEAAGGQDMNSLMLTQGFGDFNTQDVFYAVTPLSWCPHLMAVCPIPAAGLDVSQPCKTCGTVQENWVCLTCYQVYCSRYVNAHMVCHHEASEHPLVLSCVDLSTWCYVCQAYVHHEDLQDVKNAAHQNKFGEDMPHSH
T1 sequence (Q9Z2V5 whole entry): as the sequence (Q9Z2V5 whole entry, looked up) above
T1 sequence (P40338 whole entry): as the sequence (P40338 whole entry, looked up) above

Q: What does the source list for CCCCN(Cc1ccc(C(=O)NO)cc1)C(=O)Nc1ccc(OCCCCCCCCCCCn2cc(CCCCC(=O)N[C@H](C(=O)N3C[C@H](O)C[C@H]3C(=O)NCc3ccc(-c4scnc4C)cc3)C(C)(C)C)nn2)cc1?
A: Activity [1]: inactive; DC50 [2]: 12 nM; Activity [3]: Active; Activity [4]: inactive; Activity [5]: Active; Activity [6]: inactive; Activity [7]: Active; Activity [8]: Dose-dependent effect; Activity [9]: Active; Activity [10]: Dose-dependent effect; Activity [11]: Dose-dependent effect; Activity [12]: Active; Activity [13]: Dose-dependent effect; Emax [14]: 57%; Activity [15]: Active; Activity [16]: inactive; Activity [17]: inactive; Activity [18]: Active; Activity [19]: Active; Activity [20]: Active; Activity [21]: inactive; Activity [22]: Active; Activity [23]: Dose-dependent effect; DC50 [24]: 4.3 nM; DC50 [25]: 7.1 nM; Activity [26]: Active; Activity [27]: inactive; Activity [28]: Active; Activity [29]: inactive; Activity [30]: inactive; Activity [31]: inactive; Emax [32]: 90%; Activity [33]: Active; Activity [34]: inactive; Activity [35]: Active; Activity [36]: inactive
